From ChEMBL document CHEMBL3244382, “Structural requirements for antileukemic activity among the naturally occurring and semisynthetic maytansinoids” (J Med Chem, 1978)
≈ marks a conversion by molar mass, not a printed value. Calls of active or inactive are those of the source.

Tests used:
Mus musculus [1] = test: Toxicity in PS mouse allografted with mouse P388 cells assessed as change in body weight at 3.1 ug/kg relative to control; format: organism-based; conditions: in vivo, 0.0031 mg/kg
Method in brief: (§1)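 P388 (PS) leukemia in mice, 6 mice per dose group. Weight change is the difference in grams between treated and control animals. Survivors are recorded on toxicity day, normally 4 days after the first injection.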

Mus musculus [2] = test: Toxicity in PS mouse allografted with mouse P388 cells assessed as change in body weight at 1.6 ug/kg relative to control; format: organism-based; conditions: in vivo, 0.0016 mg/kg; method in brief: as §1
Mus musculus [3] = test: Toxicity in PS mouse allografted with mouse P388 cells assessed as change in body weight at 0.8 ug/kg relative to control; format: organism-based; conditions: in vivo, 0.0008 mg/kg
Method in brief: (§2)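 PS (P388 leukemia) mice, six per dose group. Toxicity read as the difference in grams between the weights of treated and control animals.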

Mus musculus [4] = test: Toxicity in PS mouse allografted with mouse P388 cells assessed as change in body weight at 0.4 ug/kg relative to control; format: organism-based; conditions: in vivo, 0.0004 mg/kg; method in brief: as §2
Mus musculus [5] = test: Toxicity in PS mouse allografted with mouse P388 cells assessed as change in body weight at 0.2 ug/kg relative to control; format: organism-based; conditions: in vivo, 0.0002 mg/kg; method in brief: as §2
Mus musculus [6] = test: Toxicity in PS mouse allografted with mouse P388 cells assessed as survival at 50 ug/kg after 4 days; format: organism-based; conditions: in vivo, 0.05 mg/kg, 96 h
Method in brief: (§3)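 PS (P388) leukemic mice, six started per dose group. Toxicity scored as survivors on the toxicity day over the number of mice started. The toxicity day is normally 4 days after the first injection.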

Mus musculus [7] = test: Toxicity in PS mouse allografted with mouse P388 cells assessed as survival at 25 ug/kg after 4 days; format: organism-based; conditions: in vivo, 0.025 mg/kg, 96 h; method in brief: as §3
Mus musculus [8] = test: Toxicity in PS mouse allografted with mouse P388 cells assessed as survival at 12.5 ug/kg after 4 days; format: organism-based; conditions: in vivo, 0.0125 mg/kg, 96 h; method in brief: as §3
Mus musculus [9] = test: Toxicity in PS mouse allografted with mouse P388 cells assessed as survival at 6.2 ug/kg after 4 days; format: organism-based; conditions: in vivo, 0.0062 mg/kg, 96 h; method in brief: as §3
Mus musculus [10] = test: Toxicity in PS mouse allografted with mouse P388 cells assessed as survival at 3.1 ug/kg after 4 days; format: organism-based; conditions: in vivo, 0.0031 mg/kg, 96 h; method in brief: as §3
Mus musculus [11] = test: Toxicity in PS mouse allografted with mouse P388 cells assessed as survival at 1.6 ug/kg after 4 days; format: organism-based; conditions: in vivo, 0.0016 mg/kg, 96 h; method in brief: as §3
Mus musculus [12] = test: Toxicity in PS mouse allografted with mouse P388 cells assessed as survival at 0.8 ug/kg after 4 days; format: organism-based; conditions: in vivo, 0.0008 mg/kg, 96 h; method in brief: as §3
Mus musculus [13] = test: Toxicity in PS mouse allografted with mouse P388 cells assessed as survival at 0.4 ug/kg after 4 days; format: organism-based; conditions: in vivo, 0.0004 mg/kg, 96 h; method in brief: as §3
Mus musculus [14] = test: Toxicity in PS mouse allografted with mouse P388 cells assessed as survival at 0.2 ug/kg after 4 days; format: organism-based; conditions: in vivo, 0.0002 mg/kg, 96 h; method in brief: as §3
Mus musculus [15] = test: Toxicity in PS mouse allografted with mouse P388 cells assessed as survival at 0.1 ug/kg after 4 days; format: organism-based; conditions: in vivo, 0.0001 mg/kg, 96 h; method in brief: as §3
Mus musculus [16] = test: Toxicity in PS mouse allografted with mouse P388 cells assessed as change in body weight at 50 ug/kg relative to control; format: organism-based; conditions: in vivo, 0.05 mg/kg; method in brief: as §1
Mus musculus [17] = test: Toxicity in PS mouse allografted with mouse P388 cells assessed as change in body weight at 25 ug/kg relative to control; format: organism-based; conditions: in vivo, 0.025 mg/kg; method in brief: as §1
Mus musculus [18] = test: Toxicity in PS mouse allografted with mouse P388 cells assessed as change in body weight at 12.5 ug/kg relative to control; format: organism-based; conditions: in vivo, 0.0125 mg/kg; method in brief: as §1
Mus musculus [19] = test: Toxicity in PS mouse allografted with mouse P388 cells assessed as change in body weight at 6.2 ug/kg relative to control; format: organism-based; conditions: in vivo, 0.0062 mg/kg; method in brief: as §1
Mus musculus [20] = test: Toxicity in PS mouse allografted with mouse P388 cells assessed as change in body weight at 0.1 ug/kg relative to control; format: organism-based; conditions: in vivo, 0.0001 mg/kg; method in brief: as §2
P388 [21] = test: Antitumor activity against mouse P388 cells allografted in PS mouse assessed as median survival time at 50 ug/kg relative to control; format: functional
Method in brief: (§4)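 P388 leukemia (PS) in mice, six mice started per dose group. Read-out is T/C: median survival time of the treated group divided by that of the untreated control group, expressed as a percent. The NIH protocol counts a compound as active when T/C > 125%.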

P388 [22] = test: Antitumor activity against mouse P388 cells allografted in PS mouse assessed as median survival time at 25 ug/kg relative to control; format: functional; method in brief: as §4
P388 [23] = test: Antitumor activity against mouse P388 cells allografted in PS mouse assessed as median survival time at 12.5 ug/kg relative to control; format: functional; method in brief: as §4
P388 [24] = test: Antitumor activity against mouse P388 cells allografted in PS mouse assessed as median survival time at 6.2 ug/kg relative to control; format: functional; method in brief: as §4
P388 [25] = test: Antitumor activity against mouse P388 cells allografted in PS mouse assessed as median survival time at 3.1 ug/kg relative to control; format: functional; method in brief: as §4
P388 [26] = test: Antitumor activity against mouse P388 cells allografted in PS mouse assessed as median survival time at 1.6 ug/kg relative to control; format: functional; method in brief: as §4
P388 [27] = test: Antitumor activity against mouse P388 cells allografted in PS mouse assessed as median survival time at 0.8 ug/kg relative to control; format: functional; method in brief: as §4
P388 [28] = test: Antitumor activity against mouse P388 cells allografted in PS mouse assessed as median survival time at 0.4 ug/kg relative to control; format: functional; method in brief: as §4
P388 [29] = test: Antitumor activity against mouse P388 cells allografted in PS mouse assessed as median survival time at 0.2 ug/kg relative to control; format: functional; method in brief: as §4
P388 [30] = test: Antitumor activity against mouse P388 cells allografted in PS mouse assessed as median survival time at 0.1 ug/kg relative to control; format: functional; method in brief: as §4
Tubulin (Homo sapiens) = Tubulin (Homo sapiens) (UniProt P68371+Q9H4B7+P0DPH7+P68366+Q13509+Q71U36+P04350+Q3ZCM7+P07437+P68363+Q9BQE3+Q6PEY2+Q13885+Q9BVA1+Q9BUF5); test: Inhibition of brain tubulin polymerization (unknown origin) at 37 degC by spectrophotometry
Paracentrotus lividus = test: Antimitotic activity against sea urchin eggs assessed as drug level causing inhibition of mitosis; format: functional; conditions: Egg
Mus musculus [31] = test: Toxicity in PS mouse allografted with mouse P388 cells assessed as survival at 100 ug/kg after 4 days; format: organism-based; conditions: in vivo, 0.1 mg/kg, 96 h; method in brief: as §3
Mus musculus [32] = test: Toxicity in PS mouse allografted with mouse P388 cells assessed as change in body weight at 100 ug/kg relative to control; format: organism-based; conditions: in vivo, 0.1 mg/kg; method in brief: as §1
P388 [33] = test: Antitumor activity against mouse P388 cells allografted in PS mouse assessed as median survival time at 100 ug/kg relative to control; format: functional; method in brief: as §4
KB = test: Cytotoxicity against human KB cells; format: functional; conditions: read-out: ED50 (the source's name)

Structure (SMILES) | Activity (Mus musculus [1]) [g] | Activity (Mus musculus [2]) [g] | Activity (Mus musculus [3]) [g] | Activity (Mus musculus [4]) [g] | Activity (Mus musculus [5]) [g] | Activity (Mus musculus [6]) | Activity (Mus musculus [7]) | Activity (Mus musculus [8]) | Activity (Mus musculus [9]) | Activity (Mus musculus [10]) | Activity (Mus musculus [11]) | Activity (Mus musculus [12]) | Activity (Mus musculus [13]) | Activity (Mus musculus [14]) | Activity (Mus musculus [16]) [g] | Activity (Mus musculus [17]) [g] | Activity (Mus musculus [18]) [g] | Activity (Mus musculus [19]) [g] | T/C (P388 [21]) [%] | T/C (P388 [22]) [%] | also measured
COc1cc2cc(c1Cl)N(C)C(=O)C[C@H](OC(=O)[C@H](C)N(C)C(=O)CC(C)C)[C@]1(C)O[C@H]1[C@H](C)[C@@H]1C[C@@](O)(NC(=O)O1)[C@H](OC)/C=C/C=C(\C)C2 | 0.2 | -1.3 | 0.7 | -1.1 | -0.6 | Non-toxic | Non-toxic | Non-toxic | Non-toxic | Non-toxic | Non-toxic | Non-toxic | Non-toxic | Non-toxic | -0.5 | -0.4 | 1.3 | 0.8 | <80 | 116 | Activity (Mus musculus [15]): Non-toxic; Activity (Mus musculus [20]): 1.4 g; T/C (P388 [23]): 187%; T/C (P388 [24]): 154%; T/C (P388 [25]): 158%; T/C (P388 [26]): 154%; T/C (P388 [27]): 133%; T/C (P388 [28]): 125%; T/C (P388 [29]): 125%; T/C (P388 [30]): 120%; inhibition (Tubulin (Homo sapiens)): Active; Activity (Paracentrotus lividus): 1 ×10⁻⁸ mol/L
COc1cc2cc(c1Cl)NC(=O)/C=C/[C@]1(C)O[C@H]1[C@H](C)[C@@H]1C[C@@](O)(NC(=O)O1)[C@H](OC)/C=C/C=C(\C)C2 | -0.2 | 0 | -0.1 | 0.1 | 1 | Non-toxic | Non-toxic | Non-toxic | Non-toxic | Non-toxic | Non-toxic | Non-toxic | Non-toxic | Non-toxic | -0.3 | -0.5 | -0.5 | 0.4 | 110 | 110 | Activity (Mus musculus [31]): Non-toxic; Activity (Mus musculus [32]): 1.2 g; T/C (P388 [33]): 95%; T/C (P388 [23]): 110%; T/C (P388 [24]): 115%; T/C (P388 [25]): 115%; T/C (P388 [26]): 100%; T/C (P388 [27]): 90%; T/C (P388 [28]): 100%; T/C (P388 [29]): 100%; EC50 (KB): 0.019 µg/mL (≈ 0.0356 µM); inhibition (Tubulin (Homo sapiens)): Active; Activity (Paracentrotus lividus): 1 µM
